pIC50: −log10 of the molar value. Converted amounts (≈) assume the structure as drawn.
Key:
[1] = system: MRC5; test: (§1) Cytotoxicity against human MRC5 cells assessed as cell growth inhibition after 48 hrs by resazurin dye reduction method; type: cell-based; conditions: Homo sapiens, MRC5, 48 h
Procedure, shortened: (§2)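 THP-1 human monocytic cells were grown in RPMI 1640 with 10% FBS, and MRC-5 fetal lung fibroblasts in DMEM with 10% FBS, at 37 °C in humidified 5% CO2. About 5 × 10^4 cells per well were exposed to compounds for 48 h, then to resazurin for about 3 h more. Fluorescence was read at ex 540/em 590 nm. Growth was set against uninoculated (0%) and untreated (100%) controls, and IC50 was taken as the concentration giving 50% growth inhibition.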

[2] = system: Mycobacterium tuberculosis; test: Antitubercular activity against Mycobacterium tuberculosis after 6 days by resazurin dye reduction method; type: functional; conditions: 144 h; for MIC: read-out: MIC100
Procedure, shortened: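 M. tuberculosis grown aerobically at 37 °C in Middlebrook 7H9 with 0.5% glycerol, 0.05% Tyloxapol, 10% ADS enrichment; log-phase cultures (OD600 ~1) seeded at 1 × 10^5 cells/well, exposed to test substances 6 days. Resazurin added ~8 h, then formalin fixation (5% final); fluorescence ex 540/em 590 nm. Growth relative to rifampicin (0%) and DMSO (100%) controls; MIC90 = 90% growth inhibition.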

[3] = system: THP-1; test: (§3) Cytotoxicity against human THP1 cells assessed as cell growth inhibition after 48 hrs by resazurin dye reduction method; type: cell-based; conditions: Homo sapiens, THP-1, 48 h; procedure, shortened: as §2
[4] = as §1; type: cell-based; conditions: human, MRC5 cells; procedure, shortened: as §2
[5] = as §3; type: cell-based, THP-1; conditions: human, THP-1 cells; procedure, shortened: as §2

Row | SMILES | pIC50 [1] | MIC90 [2] | pIC50 [3] | IC90 at 48 h [4] | MIC [2] | IC90 at 48 h [5]
1 | COC1NC(=O)N/C1=C\[C@@H]1N/C=C(/C(=O)N2CCC[C@H]2C(=O)N[C@@H](CC(C)C)C(=O)N[C@@H](Cc2ccccc2)C(=O)NCC(N)=O)NC(=O)[C@H](C(C)C)NC(=O)[C@@H]2CCCN2C(=O)[C@@H]2CCCN2C(=O)[C@H](CC(C)C)NC(=O)[C@H](CC(C)C)NC(=O)[C@@H]2C[C@@H](O)CN2C1=O (stereo partly drawn) | < 5.00 | > 100 µM | < 5.00 | – | – | –
2 | CC[C@H](C)[C@@H]1NC(=O)[C@H](CCC(=O)O)NC(=O)[C@@H]2C[C@@H](O)CN2C(=O)[C@H]([C@@H](C)CC)N/C=C(/C(=O)N2CCC[C@H]2C(=O)N[C@@H](CC(C)C)C(=O)N[C@@H](Cc2ccccc2)C(N)=O)NC(=O)[C@H](CC(C)C)NC(=O)[C@@H]2CCCN2C(=O)[C@@H]2CCCN2C(=O)[C@H](C(C)C)NC1=O | < 5.00 | > 100 µM | < 5.00 | – | – | –
3 | CC[C@H](C)[C@H](NC(=O)[C@H](Cc1ccccc1)NC(=O)[C@@H]1CCCN1C(=O)/C1=C/N[C@@H](Cc2ccccc2)C(=O)N2CCC[C@H]2C(=O)N[C@@H](Cc2ccccc2)C(=O)NCC(=O)N[C@@H](CC(C)C)C(=O)N2CCC[C@H]2C(=O)N2CCC[C@H]2C(=O)N[C@@H](Cc2ccccc2)C(=O)N1)C(=O)N[C@@H](CC(=O)O)C(=O)O | < 5.00 | > 100 µM | < 5.00 | – | – | –
4 | CC[C@H](C)[C@H](NC(=O)[C@@H](NC(=O)[C@@H]1CCCN1C(=O)/C1=C/N[C@@H](Cc2ccccc2)C(=O)N2CCC[C@H]2C(=O)N[C@@H](CC(C)C)C(=O)N[C@@H](Cc2ccccc2)C(=O)N2CCC[C@H]2C(=O)N2CCC[C@H]2C(=O)N[C@@H](C(C)C)C(=O)N1)[C@@H](C)CC)C(=O)NCC(N)=O | < 5.00 | > 100 µM | < 5.00 | – | – | –
5 | CC(C)C[C@H](NC(=O)[C@@H]1CCCN1C(=O)/C1=C/N[C@@H](CC(C)C)C(=O)N2CCC[C@H]2C(=O)N[C@@H](Cc2ccccc2)C(=O)N[C@@H](Cc2ccccc2)C(=O)N2CCC[C@H]2C(=O)N2CCC[C@H]2C(=O)N[C@@H](C(C)C)C(=O)N1)C(=O)N[C@@H](Cc1ccccc1)C(=O)NCC(N)=O | < 5.00 | > 100 µM | < 5.00 | – | – | –
6 | CC[C@@H](C)[C@@H]1NC(=O)[C@H](C(C)C)NC(=O)[C@@H]2C[C@@H](O)CN2C(=O)[C@H]([C@@H](C)CC)N/C=C(\C(=O)N2CCC[C@H]2C(=O)N[C@H](C(=O)N[C@@H](Cc2ccccc2)C(=O)NCC(N)=O)[C@@H](C)CC)NC(=O)[C@H](CC(C)C)NC(=O)[C@@H]2CCCN2C(=O)[C@@H]2CCCN2C(=O)[C@H](CC(C)C)NC1=O [CALLYAERIN A] | 4.70 | 2 µM (≈ 2.72 µg/mL) | 4.52 | 40 µM | 6 µM (≈ 8.15 µg/mL) | 50 µM
7 | CC[C@@H](C)[C@@H]1NC(=O)[C@H]([C@@H](C)CC)NC(=O)[C@@H]2C[C@@H](O)CN2C(=O)[C@H]([C@H](C)CC)N/C=C(\C(=O)N2CCC[C@H]2C(=O)N[C@H](C(=O)N[C@H](C(=O)O)[C@@H](C)CC)[C@@H](C)CC)NC(=O)[C@H](CC(C)C)NC(=O)[C@@H]2CCCN2C(=O)[C@@H]2CCCN2C(=O)[C@H](CC(C)C)NC1=O [CALLYAERIN B] | 5.70 | 5 µM (≈ 6.41 µg/mL) | 5.30 | 6 µM | 10 µM (≈ 12.8 µg/mL) | 30 µM
8 | CC[C@H](C)[C@H](NC(=O)[C@@H](NC(=O)[C@@H]1CCCN1C(=O)/C1=C/N[C@@H](CC(C)C)C(=O)N2CCC[C@H]2C(=O)N[C@@H](Cc2ccccc2)C(=O)N[C@@H](Cc2ccccc2)C(=O)N2CCC[C@H]2C(=O)N2CCC[C@H]2C(=O)N[C@@H](C(C)C)C(=O)N1)[C@@H](C)CC)C(=O)NCC(=O)O [CALLYAERIN E] | < 5.00 | 100 µM (≈ 126 µg/mL) | < 5.00 | – | – | –
9 | CC[C@H](C)[C@H](NC(=O)[C@H](Cc1ccccc1)NC(=O)[C@H](CC(C)C)NC(=O)[C@@H]1CCCN1C(=O)/C1=C\N[C@@H](C(C)C)C(=O)N2CCC[C@H]2C(=O)N[C@@H](C(C)C)C(=O)N[C@@H](Cc2ccccc2)C(=O)N2CCC[C@H]2C(=O)N1)C(=O)O [CALLYAERIN F] | < 5.00 | 50 µM (≈ 54.8 µg/mL) | < 5.00 | – | – | –
10 | CC[C@@H](CO)NCCN[C@@H](CC)CO [ETHAMBUTOL] | – | 1.25 µM (≈ 0.255 µg/mL) | – | – | 5 µM (≈ 1.02 µg/mL) | –
11 | NNC(=O)c1ccncc1 [ISONIAZID] | – | 0.625 µM (≈ 0.0857 µg/mL) | – | – | 1.25 µM (≈ 0.171 µg/mL) | –
12 | CO[C@H]1/C=C/O[C@@]2(C)Oc3c(C)c(O)c4c(O)c(c(/C=N/N5CCN(C)CC5)c(O)c4c3C2=O)NC(=O)/C(C)=C\C=C\[C@H](C)[C@H](O)[C@@H](C)[C@@H](O)[C@@H](C)[C@H](OC(C)=O)[C@@H]1C [RIFAMPIN] | < 4.00 | < 0.1 µM | < 4.00 | > 100 µM | 0.5 µM (≈ 0.411 µg/mL) | > 100 µM
